Results published in ChEMBL document CHEMBL2057177, “Analogues of fenarimol are potent inhibitors of Trypanosoma cruzi and are efficacious in a murine model of Chagas disease” (J Med Chem, 2012).
Converted amounts (≈) assume the structure as drawn.

Experiments:
[1] = system: Trypanosoma cruzi; experiment: Antitrypanosomal activity against trypomastigotes of Trypanosoma cruzi Tulahuen expressing the beta- galactosidase gene infected rat L6 cells after 96 hrs; type: functional, organism-based; details: L6, 96 h
Method in brief: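 Tulahuén trypomastigotes expressing β-galactosidase, maintained by serial passage in L6 cells. L6 cells seeded and left 24 h at 37 °C, 5% CO2, then infected at MOI 3 for 48 h. Compound exposure 96 h, benznidazole control. CPRG with 0.3% Nonidet P-40 added, absorbance at 530 nm after 4−6 h. IC50 taken from % inhibition curve; mean of at least two assays.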

[2] = system: L6; experiment: Cytotoxicity against rat L6 cells after 72 hrs by Alamar Blue assay; type: cell-based; details: L6, 72 h
Method in brief: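 L6 rat skeletal myoblasts in RPMI 1640 with 10% FBS. Exposed to compound for 72 h, seven-point serial dilutions in triplicate. Alamar Blue read at 570 and 630 nm. IC50 is the mean of at least two assays; podophyllotoxin used as control.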

[3] = Kinetic solubility of the compound at pH 6.5 by nephelometric analysis; type: physicochemical; details: buffer, read-out: Kinetic_solubility
[4] = target: CYP3A4/5 (Homo sapiens, UniProt P08684+P20815); experiment: Inhibition of CYP3A4/5 in human liver microsomes; type: ADME, Microsome
[5] = Plasma concentration in Swiss mouse at 20 mg/kg, po after 1 hr; type: ADME, organism-based; parameters: dose 20 mg/kg, route oral
Method in brief: (§1)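 Nonfasted male Swiss outbred mice (23.8–39.9 g), fed throughout. Dosed by oral gavage as solution or suspension in aqueous vehicle. Plasma assayed by LC-MS against blank-plasma standards after acetonitrile precipitation; LLOQ 0.001–0.015 μM.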

[6] = Plasma concentration in Swiss mouse at 20 mg/kg, po after 8 hrs; type: ADME, organism-based; parameters: dose 20 mg/kg, route oral; method in brief: as §1
[7] = Plasma concentration in Swiss mouse at 20 mg/kg, po after 24 hrs; type: ADME, organism-based; parameters: dose 20 mg/kg, route oral

| SMILES | IC50 [1] [nM] | IC50 [2] [nM] | further results |
| --- | --- | --- | --- |
| OC(c1ccc(Cl)cc1)(c1ccc(Cl)cc1)c1cccnc1 | 95 | – | – |
| OC(c1ccc(C(F)(F)F)cc1)(c1ccc(C(F)(F)F)cc1)c1cccnc1 | 15 | – | – |
| Clc1ccc(C(c2ccc(Cl)cc2)c2cncnc2)cc1 | 683 | – | – |
| OC(c1ccc(Cl)cc1)(c1ccc(Cl)cc1)c1cncnc1 | 220 | – | – |
| Clc1ccc(C(c2ccc(Cl)cc2)c2cccnc2)cc1 | 80 | 84700 | – |
| OC(c1ccc(Cl)cc1)(c1cccnc1)c1ccccc1Cl (racemic) | – | – | solubility kinetic [3]: 3.1 µg/mL (≈ 9.39 µM); IC50 [4]: 600 nM |
| Cc1ccccc1C(O)(c1ccc(Cl)cc1)c1cccnc1 (racemic) | – | 82000 | – |
| OC(c1ccc(Cl)cc1)(c1cccnc1)c1ccc(Br)cc1F (racemic) | 26 | 79200 | – |
| OC(c1ccc(Cl)cc1)(c1cccnc1)c1ccc(Cl)cc1F (racemic) | 10 | 59400 | solubility kinetic [3]: 1.6 µg/mL (≈ 4.6 µM); IC50 [4]: 900 nM |
| [O-][n+]1cncc(C(O)(c2ccc(Cl)cc2)c2ccccc2Cl)c1 (racemic) | – | > 100000 | – |
| COC(c1ccc(Cl)cc1)(c1cccnc1)c1ccccc1Cl (racemic) | 90 | 58700 | – |
| OC(c1ccc(Cl)cc1)(c1ncccn1)c1ccccc1Cl (racemic) | – | > 100000 | – |
| CC(C)CNC(c1ccc(Cl)cc1)(c1cccnc1)c1ccccc1Cl (racemic) | 606 | – | – |
| OC(c1ccc(Cl)cc1)(c1cccnc1)c1nccs1 (racemic) | – | > 100000 | – |
| OC(c1cccnc1)(c1cccs1)c1ccc(Cl)cc1F (racemic) | 5 | > 100000 | – |
| OC(c1ccc(Cl)cc1)(c1ccncn1)c1ccccc1Cl (racemic) | – | > 100000 | – |
| CS(=O)(=O)Nc1ccc(C(O)(c2ccc(Cl)cc2)c2cccnc2)cc1 (racemic) | 30 | > 100000 | – |
| CN(C)c1ccc(C(O)(c2ccc(C(F)(F)F)cc2)c2cccnc2)cc1 (racemic) | 6 | – | – |
| OC(c1ccc(Cl)cc1)(c1cccnc1)c1cnc(Cl)s1 (racemic) | – | > 100000 | – |
| NC(=O)c1ccc(C(O)(c2ccc(C(F)(F)F)cc2)c2cccnc2)cc1 (racemic) | – | > 100000 | – |
| COc1ccc(C(O)(c2ccc(Cl)cc2)c2cccnc2)cc1 (racemic) | 40 | – | – |

| SMILES | IC50 [1] [nM] | IC50 [2] [nM] | further results |
| --- | --- | --- | --- |
| OC(c1ccc(Cl)cc1)(c1cccnc1)c1ccsc1 (racemic) | – | > 100000 | – |
| CC(C)c1ccc(C(O)(c2ccc(C(F)(F)F)cc2)c2cccnc2)cc1 (racemic) | 2 | 56300 | – |
| CC(C)Oc1ccc(C(O)(c2ccc(C(F)(F)F)cc2)c2cccnc2)cc1 (racemic) | 4 | – | solubility kinetic [3]: 1.6 µg/mL (≈ 4.13 µM); IC50 [4]: 1400 nM |
| NC(=O)c1cccc(C(O)(c2cccnc2)c2ccc(Cl)cc2F)c1 (racemic) | 25 | > 100000 | concentration at 1 h [5]: 10500 nM; concentration at 8 h [6]: 440 nM; concentration at 24 h [7]: 6 nM; solubility kinetic [3]: 50 µg/mL (≈ 140 µM); IC50 [4]: 3900 nM |
| CC(C)C(=O)Nc1ncc(C(O)(c2ccc(Cl)cc2)c2cccnc2)s1 (racemic) | 21 | – | – |
| OC(c1ccc(Cl)cc1)(c1ccc(C(F)(F)F)cc1)c1cccnc1 (racemic) | 8 | – | – |
| OC(c1ccc(Cl)cc1)(c1cccnc1)c1ccccc1Br (racemic) | 70 | – | – |
| CC(C)Oc1ccc(C(O)(c2cccnc2)c2cnc(Cl)nc2)cc1 (racemic) | 304 | > 100000 | – |
| OC(c1ccc(Br)cc1)(c1ccc(C(F)(F)F)cc1)c1cccnc1 (racemic) | 20 | – | – |
| CC(C)Oc1ccccc1C(O)(c1ccc(Cl)cc1)c1cccnc1 (racemic) | – | 48300 | – |
| NC(=O)c1cccc(C(O)(c2ccc(C(F)(F)F)cc2)c2cccnc2)c1 (racemic) | 70 | > 100000 | – |
| OC(c1ccc(Cl)cc1)(c1cccnc1)c1cncnc1 (racemic) | – | > 100000 | concentration at 1 h [5]: 300 nM; concentration at 8 h [6]: < 2 nM; solubility kinetic [3]: > 100 µg/mL; IC50 [4]: 5000 nM |
| COc1cccc(C(O)(c2ccc(Cl)cc2)c2cccnc2)c1 (racemic) | 60 | – | – |
| OC(c1ccc(Cl)cc1)(c1cccnc1)c1ccc(F)cc1F (racemic) | 16 | – | – |
| NC(c1ccc(Cl)cc1)(c1cccnc1)c1ccccc1Cl (racemic) | 90 | – | – |
| N#Cc1ccc(C(O)(c2ccc(Cl)cc2)c2cccnc2)c(F)c1 (racemic) | – | > 100000 | – |
| OC(c1ccc(Cl)cc1)(c1cccnc1)c1ccccc1F (racemic) | 35 | > 100000 | – |
| CC(C)Oc1ncc(C(O)(c2ccc(Cl)cc2)c2cccnc2)cn1 (racemic) | 60 | > 100000 | – |
| OC(c1ccc(Cl)cc1)(c1cncnc1)c1ccccc1F (racemic) | – | > 100000 | – |
| N#CC(c1ccc(Cl)cc1)(c1cccnc1)c1ccccc1Cl (racemic) | 50 | – | – |
| N#Cc1ccc(C(O)(c2ccc(Cl)cc2)c2cccnc2)cc1 (racemic) | 70 | > 100000 | – |

| SMILES | IC50 [1] [nM] | IC50 [2] [nM] | further results |
| --- | --- | --- | --- |
| Cc1ccc(C(O)(c2ccc(OC(C)C)cc2)c2cccnc2)c(F)c1 (racemic) | 3 | – | – |
| N#Cc1ccc(C(O)(c2ccc(C(F)(F)F)cc2)c2cccnc2)c(F)c1 (racemic) | 2 | – | concentration at 1 h [5]: 1400 nM; concentration at 8 h [6]: 300 nM; concentration at 24 h [7]: 50 nM; solubility kinetic [3]: 6.3 µg/mL (≈ 16.9 µM); IC50 [4]: 4100 nM |
| OC(c1ccc(C(F)(F)F)cc1)(c1cccnc1)c1ccc(Cl)cc1F (racemic) | 2 | > 100000 | concentration at 1 h [5]: 1240 nM; concentration at 8 h [6]: 230 nM; concentration at 24 h [7]: 3 nM; solubility kinetic [3]: < 1.6 µg/mL; IC50 [4]: 1400 nM |
| OC(c1ccc(Cl)cc1)(c1ccccn1)c1ccccc1Cl (racemic) | 27000 | > 100000 | – |
| Clc1ccc(C(c2cncnc2)c2ccccc2Cl)cc1 (racemic) | – | > 100000 | – |
| OC(c1ccc(Cl)cc1)(c1cccnc1)c1cncs1 (racemic) | – | > 100000 | – |
| OC(c1ccc(Cl)cc1)(c1cccnc1)c1ccccc1C(F)(F)F (racemic) | 120 | – | – |
| OC(c1ccc(Cl)cc1)(c1cnccn1)c1ccccc1Cl (racemic) | – | > 100000 | – |
| Cc1ccc(C(O)(c2ccc(Cl)cc2)c2cncnc2)cc1 (racemic) | 24 | – | – |
| OC(c1ccc(C(F)(F)F)cc1)(c1cccnc1)c1cc2ccccc2s1 (racemic) | 20 | – | – |
| CC(C)Oc1ccc(C(O)(c2cccnc2)c2ccc(Cl)cc2F)cc1 (racemic) | 1 | – | solubility kinetic [3]: 1.6 µg/mL (≈ 4.3 µM); IC50 [4]: 1100 nM |
| OC(c1ccc(Cl)cc1)(c1cccnc1)c1cccc(F)c1 (racemic) | 100 | 66000 | – |
| N#Cc1cccc(C(O)(c2ccc(Cl)cc2)c2cccnc2)c1 (racemic) | – | > 100000 | – |
| CC(C)Oc1cccc(C(O)(c2ccc(Cl)cc2)c2cccnc2)c1 (racemic) | 82 | 67600 | – |
| CC(C)Oc1ccc(C(O)(c2ccc(Cl)cc2)c2cccnc2)c(F)c1 (racemic) | 26 | 58200 | – |
| Nc1ncc(C(O)(c2ccc(Cl)cc2)c2cccnc2)s1 (racemic) | 260 | 56000 | – |
| OC(c1ccc(Cl)cc1)(c1ccc(C(F)(F)F)cc1)c1cncnc1 (racemic) | 197 | 66800 | – |
| OC(c1ccc(Cl)cc1)(c1cncnc1)c1cccc(F)c1 (racemic) | – | > 100000 | – |
| OC(c1ccc(Cl)cc1)(c1cccnc1)c1cccc(C(F)(F)F)c1 (racemic) | 70 | – | – |
